pIC50: −log10 of the molar value. ≈ marks a conversion by molar mass, not a printed value.
Legend:
[1] = target: Calcium/calmodulin-dependent protein kinase kinase 2 (Mus musculus, UniProt Q8C078); experiment: Inhibition of CAMKK2 in mouse N39 cells assessed as decrease in AMPKalpha phosphorylation at T172 preincubated for 80 mins followed by […] addition by ELISA; format: cell-based
In short: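 Mouse N39 cells seeded ~1000 cells/well, cultured overnight at 37°C, 5% CO2, then exposed to compound in DMSO for 80 min before ionomycin stimulation ([…] as added). Cells were lysed in extraction buffer for 30 min on ice, then diluted into ice-cold lysis buffer containing protease and phosphatase inhibitors for MSD read-out.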

[2] = Solubility of the compound in pH 7.4 phosphate buffer saline after 1 hr by chemiluminescence nitrogen detection method; format: physicochemical; settings: phosphate buffered saline
In short: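 Kinetic solubility: 10 mM DMSO stock diluted 1:20 into 10 mM phosphate-buffered saline pH 7.4, equilibrated 1 h at RT, filtered, and filtrate quantified by calibrated flow-injection chemiluminescent nitrogen detection.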

[3] = target: T1, Inhibitor of nuclear factor kappa-B kinase subunit alpha (Homo sapiens, UniProt O15111); experiment: Inhibition of IKK1 (unknown origin)
T1 sequence (O15111 whole entry): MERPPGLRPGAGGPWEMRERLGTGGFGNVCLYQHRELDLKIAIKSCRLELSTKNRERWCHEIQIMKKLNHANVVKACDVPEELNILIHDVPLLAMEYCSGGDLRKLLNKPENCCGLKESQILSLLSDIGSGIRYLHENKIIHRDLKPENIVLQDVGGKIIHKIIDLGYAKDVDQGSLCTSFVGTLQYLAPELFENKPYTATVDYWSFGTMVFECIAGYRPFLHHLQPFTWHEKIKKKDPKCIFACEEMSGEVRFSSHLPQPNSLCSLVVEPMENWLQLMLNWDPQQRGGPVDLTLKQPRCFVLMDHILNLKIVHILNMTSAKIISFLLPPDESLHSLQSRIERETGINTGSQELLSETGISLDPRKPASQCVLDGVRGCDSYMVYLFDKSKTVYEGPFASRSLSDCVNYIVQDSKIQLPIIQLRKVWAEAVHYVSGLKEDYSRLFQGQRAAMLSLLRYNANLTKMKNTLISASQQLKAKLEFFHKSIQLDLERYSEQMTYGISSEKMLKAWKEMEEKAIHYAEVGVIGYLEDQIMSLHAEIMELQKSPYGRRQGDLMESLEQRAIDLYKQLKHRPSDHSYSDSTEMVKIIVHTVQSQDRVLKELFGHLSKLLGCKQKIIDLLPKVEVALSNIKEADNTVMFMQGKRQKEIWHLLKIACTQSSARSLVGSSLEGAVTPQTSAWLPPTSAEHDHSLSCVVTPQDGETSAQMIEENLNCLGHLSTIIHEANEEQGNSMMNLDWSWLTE

[4] = target: Insulin receptor (Homo sapiens, UniProt P06213); experiment: Inhibition of INSR (unknown origin); settings: read-out: pIC50 (converted)
[5] = target: Calcium/calmodulin-dependent protein kinase kinase 2 (Homo sapiens, UniProt Q96RR4); experiment: Inhibition of full-length human GST-tagged CAMKK2 using 5FAM-AKPKGNKDYHLQTCCGSLAYRRR-amide as substrate preincubated for 30 mins followed by substrate addition measured after 120 mins by fluorescence polarization assay
[6] = target: Mitogen-activated protein kinase 8 (Homo sapiens, UniProt P45983); experiment: Inhibition of JNK1 (unknown origin)
Chain of Mitogen-activated protein kinase 8 (P45983 whole entry): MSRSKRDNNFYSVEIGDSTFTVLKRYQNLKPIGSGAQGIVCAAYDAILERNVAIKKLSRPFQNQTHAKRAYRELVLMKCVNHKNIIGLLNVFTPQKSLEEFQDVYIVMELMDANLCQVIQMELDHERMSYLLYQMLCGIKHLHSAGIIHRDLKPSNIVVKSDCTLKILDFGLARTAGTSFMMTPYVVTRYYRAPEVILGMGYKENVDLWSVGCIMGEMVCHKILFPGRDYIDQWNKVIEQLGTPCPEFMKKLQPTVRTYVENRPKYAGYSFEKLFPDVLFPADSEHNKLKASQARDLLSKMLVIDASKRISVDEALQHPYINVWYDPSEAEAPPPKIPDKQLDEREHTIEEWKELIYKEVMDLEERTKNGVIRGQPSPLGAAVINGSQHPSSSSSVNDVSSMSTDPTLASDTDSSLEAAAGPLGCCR

Chain of Calcium/calmodulin-dependent protein kinase kinase 2 (Homo sapiens, UniProt Q96RR4) (Q96RR4 whole entry): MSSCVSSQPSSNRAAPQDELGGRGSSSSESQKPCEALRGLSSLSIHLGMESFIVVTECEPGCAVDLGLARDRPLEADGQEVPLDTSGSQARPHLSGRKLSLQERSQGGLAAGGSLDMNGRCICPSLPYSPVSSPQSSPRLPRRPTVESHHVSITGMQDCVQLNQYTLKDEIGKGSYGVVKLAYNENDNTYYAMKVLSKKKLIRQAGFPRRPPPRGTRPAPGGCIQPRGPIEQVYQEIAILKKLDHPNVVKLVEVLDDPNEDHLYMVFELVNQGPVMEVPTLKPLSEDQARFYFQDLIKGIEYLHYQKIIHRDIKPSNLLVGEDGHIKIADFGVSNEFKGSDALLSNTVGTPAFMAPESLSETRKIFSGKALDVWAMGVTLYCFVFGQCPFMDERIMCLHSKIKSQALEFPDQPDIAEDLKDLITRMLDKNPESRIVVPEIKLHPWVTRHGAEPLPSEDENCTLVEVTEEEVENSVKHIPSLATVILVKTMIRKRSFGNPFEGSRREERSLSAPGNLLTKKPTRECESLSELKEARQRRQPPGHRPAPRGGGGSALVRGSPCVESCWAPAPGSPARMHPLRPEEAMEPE
Chain of Calcium/calmodulin-dependent protein kinase kinase 2 (Mus musculus, UniProt Q8C078) (Q8C078 whole entry): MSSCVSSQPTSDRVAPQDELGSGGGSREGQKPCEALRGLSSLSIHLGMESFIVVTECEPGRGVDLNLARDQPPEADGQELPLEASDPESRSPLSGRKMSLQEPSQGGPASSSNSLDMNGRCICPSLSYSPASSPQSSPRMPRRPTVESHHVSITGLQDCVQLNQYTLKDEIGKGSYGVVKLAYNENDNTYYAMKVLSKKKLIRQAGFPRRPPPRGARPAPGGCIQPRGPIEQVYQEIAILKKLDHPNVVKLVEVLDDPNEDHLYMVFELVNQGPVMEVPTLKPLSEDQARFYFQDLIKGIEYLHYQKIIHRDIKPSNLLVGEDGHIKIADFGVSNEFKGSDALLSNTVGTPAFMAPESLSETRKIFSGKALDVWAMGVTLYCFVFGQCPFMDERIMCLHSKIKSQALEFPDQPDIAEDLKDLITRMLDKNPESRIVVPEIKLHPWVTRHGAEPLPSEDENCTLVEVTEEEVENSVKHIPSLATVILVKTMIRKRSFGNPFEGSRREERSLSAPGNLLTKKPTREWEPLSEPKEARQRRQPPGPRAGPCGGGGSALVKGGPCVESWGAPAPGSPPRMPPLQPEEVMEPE
Chain of Insulin receptor (P06213 28-758 limits assumed): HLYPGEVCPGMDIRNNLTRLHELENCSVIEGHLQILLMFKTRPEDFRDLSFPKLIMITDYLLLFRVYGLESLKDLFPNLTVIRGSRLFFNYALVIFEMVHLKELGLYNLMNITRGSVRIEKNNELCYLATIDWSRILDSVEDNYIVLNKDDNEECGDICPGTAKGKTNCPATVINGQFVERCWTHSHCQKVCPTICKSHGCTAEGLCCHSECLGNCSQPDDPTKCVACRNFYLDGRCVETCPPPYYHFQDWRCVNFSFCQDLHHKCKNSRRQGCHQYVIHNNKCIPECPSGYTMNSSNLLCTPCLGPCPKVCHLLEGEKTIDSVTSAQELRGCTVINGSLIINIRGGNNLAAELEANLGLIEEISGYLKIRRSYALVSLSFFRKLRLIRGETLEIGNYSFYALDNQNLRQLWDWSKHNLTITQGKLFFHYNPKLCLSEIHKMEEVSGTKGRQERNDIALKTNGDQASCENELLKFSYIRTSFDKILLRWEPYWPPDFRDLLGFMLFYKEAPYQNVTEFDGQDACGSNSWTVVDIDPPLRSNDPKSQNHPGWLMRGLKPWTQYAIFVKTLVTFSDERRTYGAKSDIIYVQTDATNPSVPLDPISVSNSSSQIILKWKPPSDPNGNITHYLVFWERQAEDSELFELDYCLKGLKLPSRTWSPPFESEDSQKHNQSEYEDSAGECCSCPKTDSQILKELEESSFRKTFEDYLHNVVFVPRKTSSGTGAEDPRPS
Chain of Insulin receptor (P06213 763-1382 limits assumed): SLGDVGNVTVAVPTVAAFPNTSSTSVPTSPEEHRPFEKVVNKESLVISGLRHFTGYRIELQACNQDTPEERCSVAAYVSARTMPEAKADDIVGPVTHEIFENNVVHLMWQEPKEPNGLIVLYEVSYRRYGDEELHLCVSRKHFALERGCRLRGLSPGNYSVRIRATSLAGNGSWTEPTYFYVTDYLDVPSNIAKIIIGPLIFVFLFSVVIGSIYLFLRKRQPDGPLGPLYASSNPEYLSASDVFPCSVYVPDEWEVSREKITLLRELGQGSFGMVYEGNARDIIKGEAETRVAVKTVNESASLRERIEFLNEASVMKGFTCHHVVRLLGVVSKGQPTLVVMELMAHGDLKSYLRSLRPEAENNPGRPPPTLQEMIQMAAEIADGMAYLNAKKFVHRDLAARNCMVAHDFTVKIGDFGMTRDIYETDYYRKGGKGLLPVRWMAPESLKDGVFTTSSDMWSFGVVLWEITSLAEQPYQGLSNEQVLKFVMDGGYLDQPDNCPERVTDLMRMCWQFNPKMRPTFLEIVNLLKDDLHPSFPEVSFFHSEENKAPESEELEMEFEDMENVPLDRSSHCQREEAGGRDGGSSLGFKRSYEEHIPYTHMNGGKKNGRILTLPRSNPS

Row | SMILES | pIC50 [1] | solubility at 1 h [2] | pIC50 [3] | IC50 [4] | pIC50 [5] | pIC50 [6]
1 | NC(=O)c1ccc(-c2c[nH]c3ncc(-c4ccccc4OC(F)(F)F)cc23)cc1C1CCCC1 | < 5.00 | 2 µM (≈ 0.931 µg/mL) | – | – | – | –
2 | Cc1c(OCCN2CCOCC2)cccc1-c1cc2c(-c3ccc(C(N)=O)cc3)ccnc2[nH]1 | 6.60 | 17 µM (≈ 7.76 µg/mL) | 6.80 | 3160 nM | 7.80 to 8.70 | 6.60
3 | COc1ccccc1-c1cc2c(-c3ccc(C(N)=O)cc3)ccnc2[nH]1 | 6.10 | 16 µM (≈ 5.49 µg/mL) | 6.80 | 1580 nM | 7.70 to 8.50 | 6.80
4 | N#CCc1ccccc1-c1cnc2[nH]cc(-c3ccc(C(N)=O)c(C4CCCC4)c3)c2c1 | – | 96 µM (≈ 40.4 µg/mL) | – | – | – | –
5 | NC(=O)c1ccc(-c2c[nH]c3ncc(-c4ccccc4Oc4ccccc4)cc23)cc1C1CCCC1 | < 5.00 | 52 µM (≈ 24.6 µg/mL) | – | – | – | –
6 | N#Cc1ccc2c(-c3ccc(C(N)=O)c(C4CCCC4)c3)c[nH]c2n1 | – | 7 µM (≈ 2.31 µg/mL) | – | – | 5.00 to 5.90 | –
7 | Cc1ccc2c(-c3ccc(C(=O)O)c(C4CCCC4)c3)c[nH]c2n1 | < 5.00 | > 279 µM | – | – | – | –
8 | Cc1cc(OCCN2CCOCC2)ccc1-c1cc2c(-c3ccc(C(N)=O)cc3)ccnc2[nH]1 | 6.80 | 11 µM (≈ 5.02 µg/mL) | 6.90 | 1260 nM | 8.80 | 6.70
9 | Cc1cc(CN2CCOCC2)ccc1-c1cc2c(-c3ccc(C(N)=O)cc3)ccnc2[nH]1 | 5.70 | 18 µM (≈ 7.68 µg/mL) | 6.90 | 3980 nM | 7.60 to 8.10 | 6.20
10 | Cc1ccc(CN2CCOCC2)cc1-c1cc2c(-c3ccc(C(N)=O)c(C(C)C)c3)ccnc2[nH]1 | 6.70 | 1 µM (≈ 0.469 µg/mL) | 6.80 | > 10000 nM | 7.70 to 8.80 | 6.20
11 | Cc1c(CN2CCOCC2)cccc1-c1cc2c(-c3ccc(C(N)=O)cc3)ccnc2[nH]1 | 6.70 | 18 µM (≈ 7.68 µg/mL) | 7.00 | 1260 nM | 7.90 to 8.80 | 6.50
12 | Cc1cc(-c2c[nH]c3ncc(-c4ccccc4)cc23)ccc1C(=O)O | – | 100 µM (≈ 32.8 µg/mL) | – | – | – | –
13 | COC(=O)c1ccc(-c2c[nH]c3ncc(-c4ccccc4)cc23)cc1 | – | 5 µM (≈ 1.64 µg/mL) | – | – | 5.90 | –
14 | CC(C)Cc1cc(-c2c[nH]c3ncc(-c4ccccc4)cc23)ccc1C(=O)O | – | 333 µM (≈ 123 µg/mL) | – | – | 7.60 to 8.30 | –
15 | O=C(O)c1ccc(-c2c[nH]c3ncc(-c4ccccc4)cc23)cc1C1CCCC1 [GSK-650394] | 5.90 | 150 µM (≈ 57.4 µg/mL) | – | – | – | –
16 | CS(=O)(=O)Nc1ccc(-c2cc3c(-c4ccc(C(N)=O)cc4)ccnc3[nH]2)cc1 | 6.50 | 5 µM (≈ 2.03 µg/mL) | 7.50 | 316 nM | 7.90 to 8.70 | 7.20
17 | Cc1ccc(CN2CCOCC2)cc1-c1cc2c(-c3ccc(C(N)=O)cc3)ccnc2[nH]1 | 7.50 | 2 µM (≈ 0.853 µg/mL) | 5.50 | > 10000 nM | 7.80 to 8.80 | 5.20
18 | N#Cc1ccc2c(-c3ccc(C(=O)O)cc3)c[nH]c2n1 | – | 235 µM (≈ 61.9 µg/mL) | – | – | 5.00 to 5.60 | –
19 | Cc1ccc(OCCN2CCOCC2)cc1-c1cc2c(-c3ccc(C(N)=O)cc3)ccnc2[nH]1 | – | 17 µM (≈ 7.76 µg/mL) | 6.70 | 3980 nM | 7.50 to 8.70 | 6.80
20 | CN(C)Cc1cccc(-c2cc3c(-c4ccc(C(N)=O)cc4)ccnc3[nH]2)c1 | 6.90 | 56 µM (≈ 20.7 µg/mL) | 7.10 | 631 nM | 7.50 to 8.40 | 6.20
21 | NC(=O)c1ccc(-c2c[nH]c3ncc(-c4ccccc4O)cc23)cc1C1CCCC1 | 5.40 | 6 µM (≈ 2.38 µg/mL) | – | – | – | –

Row | SMILES | pIC50 [1] | solubility at 1 h [2] | pIC50 [3] | IC50 [4] | pIC50 [5] | pIC50 [6]
22 | O=C(O)c1ccc(-c2c[nH]c3ncccc23)cc1C1CCCC1 | 5.40 | > 290 µM | – | – | – | –
23 | CS(=O)(=O)c1cccc(-c2cnc3[nH]cc(-c4ccc(C(=O)O)cc4)c3c2)c1 | – | 177 µM (≈ 69.5 µg/mL) | – | – | – | –
24 | O=C(O)c1ccc(-c2c[nH]c3ncc(-c4ccccc4)cc23)cc1 | – | 82 µM (≈ 25.8 µg/mL) | – | – | 6.70 | –
25 | CC(C)c1cc(-c2c[nH]c3nc(C#N)ccc23)ccc1C(=O)O | 5.20 | > 172 µM | – | – | – | –
26 | CN(C)Cc1ccc(-c2cc3c(-c4ccc(C(N)=O)cc4)ccnc3[nH]2)cc1 | 6.80 | 157 µM (≈ 58.2 µg/mL) | 7.10 | 316 nM | 7.60 to 8.50 | 7.10
27 | CS(=O)(=O)c1cccc(-c2cnc3[nH]cc(-c4ccc(C(N)=O)cc4)c3c2)c1 | – | > 115 µM | – | – | – | –
28 | NC(=O)c1ccc(-c2c[nH]c3ncc(-c4ccccc4Oc4ccccc4)cc23)cc1 | – | 9 µM (≈ 3.65 µg/mL) | – | – | – | –
29 | CC(C)c1cc(-c2c[nH]c3ncc(-c4ccccc4)cc23)ccc1C(=O)O | 5.90 | > 439 µM | – | – | – | –
30 | CN(C)CCCNC(=O)c1cccc(-c2cc3c(-c4ccc(C(N)=O)cc4)ccnc3[nH]2)c1 | 5.40 | – | 6.90 | 3160 nM | 7.90 to 8.60 | 6.20
31 | c1ccc(-c2cnc3[nH]cc(-c4ccc(-c5nn[nH]n5)cc4)c3c2)cc1 | – | 276 µM (≈ 93.4 µg/mL) | – | – | – | –
32 | O=C(O)c1ccc(-c2c[nH]c3ncc(-c4ccccc4Oc4ccccc4)cc23)cc1 | – | 24 µM (≈ 9.75 µg/mL) | – | – | – | –
33 | NC(=O)c1ccc2c(-c3ccc(C(=O)O)c(C4CCCC4)c3)c[nH]c2n1 | – | > 205 µM | – | – | 5.00 to 5.90 | –
34 | COc1ccccc1-c1cnc2[nH]cc(-c3ccc(C(N)=O)c(C4CCCC4)c3)c2c1 | < 5.00 | 1 µM (≈ 0.412 µg/mL) | – | – | – | –
35 | CC(C)c1cc(-c2c[nH]c3nc(C#N)ccc23)ccc1C(N)=O | – | 14 µM (≈ 4.26 µg/mL) | – | – | 5.00 to 5.90 | –
36 | NC(=O)c1ccc(-c2c[nH]c3ncc(-c4ccccc4C(F)(F)F)cc23)cc1C1CCCC1 | – | 12 µM (≈ 5.39 µg/mL) | – | – | – | –
37 | N#Cc1ccc2c(-c3ccc(C(=O)O)c(C4CCCC4)c3)c[nH]c2n1 | 5.20 | 155 µM (≈ 51.4 µg/mL) | – | – | – | –
38 | CS(=O)(=O)Nc1cccc(-c2cc3c(-c4ccc(C(N)=O)cc4)ccnc3[nH]2)c1 | 5.50 | 13 µM (≈ 5.28 µg/mL) | 6.80 | 1260 nM | 7.90 to 8.50 | 6.70
39 | CC(C)Oc1ccccc1-c1cnc2[nH]cc(-c3ccc(C(N)=O)c(C4CCCC4)c3)c2c1 | < 5.00 | – | – | – | – | –
40 | CN(C)c1ccccc1-c1cnc2[nH]cc(-c3ccc(C(N)=O)c(C4CCCC4)c3)c2c1 | < 5.00 | 2 µM (≈ 0.849 µg/mL) | – | – | – | –
41 | CCc1cc(-c2c[nH]c3ncc(-c4ccccc4)cc23)ccc1C(=O)O | – | 178 µM (≈ 60.9 µg/mL) | – | – | 7.70 | –
